The source of these data is ChEMBL document CHEMBL1944595, “1,4-diarylpiperazines and analogs as anti-tubercular agents: synthesis and biological evaluation” (Eur J Med Chem, 2012).

The nature of experiment [1]: Selectivity index, ratio of IC50 for human HepG2/C3A cells to MIC for Mycobacterium tuberculosis H37Rv. The experiment is classed as functional. In outline: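 Selectivity index calculated as C3A neutral red NI50 (24 h) divided by the H37Rv luminometric MIC50.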
Experiment [2] can be described thus: Cytotoxicity against human HepG2/C3A cells after 24 hrs by neutral red assay. The experiment is classed as cell-based. In outline: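 C3A cells seeded at 40 000 per well and allowed to recover. Exposed 24 h at 37 °C, 5% CO2 to serial dilutions in DMEM + 10% FCS, tested from 10 to 0.1. Then 3 h neutral red uptake, extracted with ethanol/acetic acid, OD read at 530 nm with 620 nm reference. NI50 is the concentration reducing uptake by 50%.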

Structures are written as SMILES.

In general, IC50 refers to the concentration that gives 50% inhibition. A low value points to inhibition by little substance.

Take `CCNC(=N)c1ccc(N2CCN(c3ccccc3)CC2)cc1.Cl`: the “Selectivity Index” value in experiment [1] turned out to be 3.49. This compound displayed an IC50 in experiment [2] of 41.7 µM.
The matching figures for `CCCCCCCCNC(=N)c1ccc(N2CCN(c3ccccc3)CC2)cc1.Cl`: 72.19 and 5.18 µM.
For `CCCCCCNC(=N)c1ccc(N2CCN(c3ccccc3)CC2)cc1.Cl`, the “Selectivity Index” value in experiment [1] is 25.38. Besides, the IC50 in experiment [2] worked out at 6.71 µM.
Turning to `CCCCCNC(=N)c1ccc(N2CCN(c3ccccc3)CC2)cc1.Cl`, the “Selectivity Index” value in experiment [1] was 9.39. Further, in experiment [2], the IC50 amounted to 11.2 µM.
For `CNC(=N)c1ccc(N2CCN(c3ccccc3)CC2)cc1.Cl`, in that order: 4.45 and 71 µM.
For `CCCCCCCCCCCCNC(=N)c1ccc(N2CCN(c3ccccc3)CC2)cc1.Cl`, in that order: 107.52 and 5.61 µM.
The matching figures for `CCCCNC(=N)c1ccc(N2CCN(c3ccccc3)CC2)cc1.Cl`: 8.03 and 17.4 µM.
Take `CCCNC(=N)c1ccc(N2CCN(c3ccccc3)CC2)cc1.Cl`: the “Selectivity Index” value in experiment [1] is 3.92. The IC50 in experiment [2] was 27.5 µM.
The matching figures for `Cl.N=C(N)c1ccc(N2CCN(c3ccccc3)CC2)cc1`: 2.26 and 66.9 µM.
Regarding `CCCCCCCNC(=N)c1ccc(N2CCN(c3ccccc3)CC2)cc1.Cl`, the “Selectivity Index” value in experiment [1] is 57.2. In experiment [2], this compound returned an IC50 of 5.21 µM.
